Source: PubChem BioAssay (several laboratories)
Hits are enriched below; roughly 3.1% of the tested compounds scored in any of these assays.
INS promoter inh – TRM-6 insulin promoter activity inhibition; TRM-6 cells (human fetal islet line), insulin promoter-eGFP reporter, imaging; reporter expression induced with tamoxifen; inhibition, % at 2 µM; actives 0.9% (n = 130,000);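 active = inhibition above the mean plus 3 SD, with well images judged a real hit on visual review, cut at about 60% in these data, passing the limit was not always enough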
RAM inhibit – yeast RAM network inhibition; S. cerevisiae dse1pr::URA3 reporter, 5-FOA growth OD615, 2 d; analog-sensitive cbk1-as2 kinase mutant strain; actives 1.8% (n = 190,000); inhibition, % at 50 µM;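 active = inhibition above a set limit, 3 SD over mean compound inhibition, cut at about 8.4% in these data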;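 also: 0% = DMSO-only wells with no growth and 100% = 10 µM 1-NA-PP1 full growth; inhibition rescues growth on 5-FOA so higher OD means more RAM inhibition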
Ins promoter up – MIN6 insulin promoter up-regulation | actives 0.3% (n = 190,000) | z-score at 5 µM | MIN6 insulin promoter-GFP reporter, high-content imaging; stronger effect = higher value;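 active = z-score above 3 at 5 µM with at least 500 cells counted in the well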
Yeast growth inh – yeast BB579 growth reduction in restrictive medium; inhibition, % at 10 µM; S. cerevisiae BB579 growth, OD615, 48 h; actives 0.51% (n = 140,000); AID 804;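 active = inhibition above a set limit, 3 SD over the mean compound inhibition, cut at about 44% in these data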
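System: Saccharomyces cerevisiae DeaD strain BB579, replicative lifespan model yeast. Buffer or medium: restrictive glucose-based CSMM-D medium. Doses: one dose, 10 µM compound with 0.25% DMSO. Timing: 4 h preincubation and 48 h exposure at 30 °C. Detection: turbidity as optical density at 615 nm. Benchmarks: amphotericin B 10 µg/mL, positive.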
Yeast lifespan up – yeast lifespan extension | actives 0.68% (n = 130,000) | S. cerevisiae growth with nicotinamide, OD615; deaD strain in restrictive glucose medium | inhibition of the nicotinamide effect, % at 10 µM;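 active = inhibition above a set limit, placed 3 SD over the median of all compounds, cut at about 26% in these data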;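 also: 0% = nicotinamide-treated wells and 100% = cells grown without nicotinamide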
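Test system: DeaD-strain S. cerevisiae / Buffer or medium: restrictive glucose medium / Also added: nicotinamide 1.5 mM / Doses: one concentration, 10 µM, DMSO 0.25% / Schedule: 48 h at 30 °C / Signal: OD615 measurement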
RAM efflux-def – RAM network inhibition, efflux-deficient strain. S. cerevisiae efflux-deficient reporter strain, 5-FOA growth OD615, 2 days. max inhibition, %. shares compounds with RAM inhibit. 1,200 tested, under 10 active; call rule not given here;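 also: plate controls were vehicle for no effect and reference inhibitor for full effect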
* = called active by the depositor; u = inconclusive; x = no result shown.

SMILES	INS promoter inh	RAM inhibit	Ins promoter up	Yeast growth inh	Yeast lifespan up	RAM efflux-def
CN(C)c1oc(-c2ccc(OCc3ccccc3)cc2)nc1C#N	-64	14*	0.06	-24	-20	3
Cc1cc(Br)ccc1OCC(=O)N1CCCCCC1	21	21*	x	-7	-6	1
COc1ccc(S(=O)(=O)n2ccc(C(C)Oc3ccc(-c4ccccc4)c(F)c3)n2)cc1 (configuration not stated)	-21	4	-0.39	-88	0	x
Cc1ccc(S(=O)(=O)N(C)C)cc1NC(=S)N1CCc2ccccc21	x	2	0.96	x	x	x
CC(C)CC1CCCCC1OC(=O)CN1CCCCC1 (configuration not stated)	20	1	0.11	x	x	x
Cc1ccc(-n2c(SCC(=O)Nc3cccc(S(=O)(=O)NC4=NCCCCC4)c3)nc3ccccc3c2=O)cc1C	x	12*	-0.31	-36	4	2
O=C(Nc1nc2cc(Cl)ccc2s1)C1CCCN(S(=O)(=O)c2cccc3cccnc23)C1 (configuration not stated)	x	4	0.69	-2	-7	x
O=C1NCCCc2c1oc1ccc(O)cc21	x	0	2.3	-7	-7	x
CSCCC(NC(=O)c1ccccc1Br)C(=O)Nc1ccc(C)cc1 (configuration not stated)	x	5	0.38	-30	14	x
O=C(CSc1nnc(Cc2cc(=O)[nH]c(=O)[nH]2)n1-c1ccc(Cl)cc1)N1CCc2ccccc21	29	6	-0.02	x	x	x
CCCC(c1nnnn1CCc1ccccc1)N1CCC(C(N)=O)CC1 (configuration not stated)	14	3	0.3	6	x	x
CO/N=C/C(=N\Nc1ccc(OC)cc1)C(=O)c1ccc(OC)cc1	-6	12*	-0.6	-38	-5	2
CCC(C)(C)NC(=O)Cc1ccc(Cl)cc1	x	0	0.95	x	x	x
Cn1c(Sc2ccccc2Cl)c(C=O)c2ccccc21	-3	8	0.84	-17	-5	x
CCN(Cc1cc2ccccc2[nH]c1=O)C(=O)c1cccc([N+](=O)[O-])c1	x	x	-0.53	x	x	x
O=C(CSc1ccc(Cl)cc1)N1CCN(c2c(Cl)cccc2[N+](=O)[O-])CC1	3	17*	-0.02	-33	3	3
O=c1nc2s/c(=C\c3ccc(-c4ccccc4[N+](=O)[O-])o3)c(=O)n2nc1-c1ccccc1	-6	5	0.66	-33	1	x
Cc1cc(C)c(Nc2cc(S(=O)(=O)O)c(N)c3c2C(=O)c2ccccc2C3=O)c(C)c1	x	26*	0.41	-71	35*	15
COc1ccc(C(=O)Cn2c(C)nc([N+](=O)[O-])c2Br)cc1	x	x	-0.94	x	x	x
Cc1cc(C)cc(NC(=S)NCCSc2ccc(Cl)cc2)c1	-9	13*	-0.41	1	-5	7
CC(=O)c1cnc(-c2ccccn2)s1	27	2	-0.29	x	x	x
COc1ccc(-c2nn(CCC(=O)O)cc2/C=C2\SC(N)=NC2=O)cc1OC	56	3	0.14	-13	0	x
COC(=O)c1ccccc1NC(=O)c1cccc(COc2ccccc2Cl)c1	-7	12*	-0.14	-12	-7	3
Cc1cccc(NC(=O)/C(C#N)=C/c2ccc(Sc3ccccc3)o2)c1C	u	14*	-0.13	-20	4	9
Cc1nc(NC(=O)C(C)Oc2cccc(Cl)c2)sc1C(=O)N(C)C (configuration not stated)	29	2	-0.07	-25	-2	x
SMILES	INS promoter inh	RAM inhibit	Ins promoter up	Yeast growth inh	Yeast lifespan up	RAM efflux-def
CCCCN(CCCC)S(=O)(=O)c1ccc(NS(=O)(=O)c2ccc(NC(C)=O)cc2)cc1	4	17*	x	-65	4	2
COc1ccccc1C1(CCNS(=O)(=O)c2ccc(C)cc2)CCOC(C(C)C)C1 (configuration not stated)	x	13*	-0.48	-33	2	3
O=C(Nc1nc2ccccc2s1)c1ccc(N2CCCCC2)c([N+](=O)[O-])c1	x	3	-0.44	-4	-6	x
CCNS(=O)(=O)c1ccc(NC(=O)c2ccccc2SCCOC)cc1	x	0	-0.03	x	x	x
CCCCc1ccc(/C=C2\C(=O)c3ccccc3C(O)=C2C(=O)OCC)cc1	x	14*	-1.3	-55	18	8
CCCCn1c(-c2cccs2)nc2nc3ccccc3nc21	6	12*	0.26	-19	-8	4
CC(=O)NCCc1nc2ccccc2n1Cc1cc(C)ccc1C	x	x	0.97	x	x	x
CNc1oc(-c2cccc3ccccc23)nc1C#N	23	3	0.52	-33	-15	x
Cc1ccc(S(=O)(=O)c2c(CO)c(-c3ccccc3)nn2C)cc1	x	14*	-0.52	x	x	4
CC(C)CC(=O)Nc1cc([N+](=O)[O-])ccc1Cl	x	1	-0.08	-22	-7	x
O=[N+]([O-])c1ccc(-c2nnc(-c3ccccc3)c(NCCCO)n2)cc1	-29	13*	-0.27	-41	-4	2
COc1cccc(C(=O)CSc2nnc(-c3cc(OC)c(OC)c(OC)c3)o2)c1	x	13*	0.07	-62	-5	3
CCCCCCOc1ccc(NC(=O)CC2C(=O)N(CC)C(=S)N2Cc2ccco2)cc1 (configuration not stated)	12	17*	-1.3	-10	2	3
CCCn1cc(CN2CCC(N3CCC(C(=O)N4CCOCC4)CC3)CC2)c(C)n1	x	x	-0.39	x	x	x
Fc1c(F)c(F)c(N=Cc2ccc3ncccc3c2)c(F)c1F	-53	3	0.11	-27	3	x
CCCOc1ccc(-c2nn(-c3ccccc3)cc2/C=C2\SC(N)=NC2=O)cc1C	26	13*	-0.58	-26	7	9
CCNC(=O)CSc1nnc(-c2ccccc2Br)n1-c1cccc(C(F)(F)F)c1	-19	12*	0.48	-14	0	16
COc1ccc([N+](=O)[O-])cc1NC(=O)Cc1noc2ccc(C)cc12	x	3	-0.3	x	x	x
O=C(/C=C/c1ccc(Cl)cc1Cl)NCCSCc1ccccc1	9	16*	x	-38	-2	4
C=CCSc1nc2ccccc2n1S(=O)(=O)c1ccc(Cl)cc1	72	3	x	3	x	x
Cc1nc(/C(N)=N/OC(=O)Cc2ccccc2)no1	43	1	-0.45	x	x	x
COc1cc(S(=O)(=O)N(Cc2cccnc2)Cc2ccco2)ccc1-n1cnnn1	31	1	-0.34	-51	-11	x
CCN(CC)C1CCCCC1NS(=O)(=O)c1ccc(Cl)cc1 (configuration not stated)	x	1	-1.5	9	-15	x
O=C(NCCN1CCOCC1)c1cnn2c1NC(c1cccs1)CC2C(F)(F)F (configuration not stated)	-12	2	-1.3	x	x	x
Cc1c(NC(=S)NC(=O)Cc2ccccc2)cccc1C(=O)O	-90	22*	-0.6	-22	1	1
Cc1cc(S(=O)(=O)N(Cc2cccs2)Cc2ccccc2F)ccc1-n1cnnn1	8	13*	-0.2	-42	15	2
